Several values for one entry are separate records, joined by “and”; a condition that tells them apart may be missing. Equal entries are not always repeated. Activity calls are given as the source filed them. The rule behind the calls is not given here.

Data set [1] concerns the target T1, 5-hydroxytryptamine receptor 6 (Homo sapiens, UniProt P50406). Put plainly: Displacement of [3H]-LSD from human 5HT6 receptor expressed in HEK293 cell membrane at 10^-5 M measured after 60 mins relative to control. The settings on record: dose 10.0 µM. The data set is classed as cell membranes. A general note: Loss of bound radioactivity is the signal in a displacement assay; it reports binding, not function.

Data set [2] addresses T1, 5-hydroxytryptamine receptor 6. As to the kind of experiment: Displacement of [3H]-LSD from human 5HT6 receptor expressed in HEK293 cell membrane at 10^-6 M measured after 60 mins relative to control. The following applies: dose 1.0 µM. In kind it is cell membranes. The gist of the method: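 Membranes of HEK-293 cells transiently expressing human 5-HT6R (4 µg protein) incubated in duplicate for 60 min at 37 °C with 2.5 nM [3H]-LSD and drug at 10^-6 or 10^-8 M. Buffer was 25 mM Tris-HCl pH 7.4 with 0.5 mM EDTA. Filtered on GF/C and washed with ice-cold Tris buffer. Non-specific binding defined with 100 µM serotonin.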

In data set [3] the target is T2, Cholinesterase (Homo sapiens, UniProt P06276). As to the kind of experiment: Inhibition of human BuChE at 10^-5 M using butyrylthiocholine iodide as substrate peincubated for 5 mins followed by substrate addition by DTNB-reagent based Ellman's method relative to control. The following applies: dose 10.0 µM. Background: DTNB colorimetry detects thiols as they appear.
T2 sequence (P06276 whole entry): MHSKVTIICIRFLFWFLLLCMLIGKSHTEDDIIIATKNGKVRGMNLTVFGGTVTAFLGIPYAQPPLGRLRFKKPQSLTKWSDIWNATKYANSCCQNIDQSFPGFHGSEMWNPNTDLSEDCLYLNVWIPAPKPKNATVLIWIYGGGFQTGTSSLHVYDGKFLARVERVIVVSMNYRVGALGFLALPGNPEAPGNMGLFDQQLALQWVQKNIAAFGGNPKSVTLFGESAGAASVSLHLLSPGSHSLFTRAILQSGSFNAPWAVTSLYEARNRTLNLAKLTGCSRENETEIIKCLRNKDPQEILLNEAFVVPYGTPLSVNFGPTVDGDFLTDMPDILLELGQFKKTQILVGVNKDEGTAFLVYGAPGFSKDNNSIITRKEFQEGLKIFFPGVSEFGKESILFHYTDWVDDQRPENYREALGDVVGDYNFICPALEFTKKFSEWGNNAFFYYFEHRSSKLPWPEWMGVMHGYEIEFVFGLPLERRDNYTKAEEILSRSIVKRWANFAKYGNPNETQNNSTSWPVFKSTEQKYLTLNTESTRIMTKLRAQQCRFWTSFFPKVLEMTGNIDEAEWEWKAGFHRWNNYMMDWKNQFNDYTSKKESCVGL

The target of data set [4] is T3, Acetylcholinesterase (Homo sapiens, UniProt P22303). As to the kind of experiment: Inhibition of human erythrocyte AChE at 10^-6 M using acetylthiocholine iodide as substrate peincubated for 5 mins followed by substrate addition by DTNB-reagent based Ellman's method relative to control. The settings on record: dose 1.0 µM. The gist of the method: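 Human erythrocyte AChE diluted in 20 mM HEPES pH 8 with 0.1% Triton X-100 (0.05 U final). Preincubated 5 min at 25 °C with compound and 0.3 mM DTNB in phosphate buffer pH 7.4. Reaction started with 1 mM acetylthiocholine iodide.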
T3 sequence (P22303 whole entry): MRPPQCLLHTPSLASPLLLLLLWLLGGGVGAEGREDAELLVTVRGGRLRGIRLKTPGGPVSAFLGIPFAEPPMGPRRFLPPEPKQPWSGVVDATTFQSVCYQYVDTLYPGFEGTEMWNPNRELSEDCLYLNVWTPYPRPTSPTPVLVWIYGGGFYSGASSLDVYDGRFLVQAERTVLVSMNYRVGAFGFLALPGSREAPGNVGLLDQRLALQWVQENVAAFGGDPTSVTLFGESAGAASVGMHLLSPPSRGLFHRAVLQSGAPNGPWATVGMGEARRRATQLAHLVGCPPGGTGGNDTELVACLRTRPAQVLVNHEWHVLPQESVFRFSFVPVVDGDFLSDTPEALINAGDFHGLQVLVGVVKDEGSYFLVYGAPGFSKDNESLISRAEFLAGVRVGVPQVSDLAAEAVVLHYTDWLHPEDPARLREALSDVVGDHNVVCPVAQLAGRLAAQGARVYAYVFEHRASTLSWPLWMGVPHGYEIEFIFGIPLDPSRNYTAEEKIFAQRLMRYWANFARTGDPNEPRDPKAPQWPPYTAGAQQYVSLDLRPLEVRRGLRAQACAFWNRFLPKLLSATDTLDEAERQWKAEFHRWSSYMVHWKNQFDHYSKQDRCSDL

Data set [5] concerns the target T1, 5-hydroxytryptamine receptor 6. As to the kind of experiment: Displacement of [3H]-LSD from human 5HT6 receptor expressed in HEK293 cell membrane measured after 60 mins. In kind it is cell membranes.
Data set [6] addresses T2, Cholinesterase. Put plainly: Inhibition of human BuChE using butyrylthiocholine iodide as substrate peincubated for 5 mins followed by substrate addition by DTNB-reagent based Ellman's method.
For data set [7], the system named is Mus musculus. Put plainly: Reversal of MK801-induced working memory deficit in NMRI mouse assessed as increase in spontaneous alteration at 10 mg/kg, ip measured after 30 mins by Y-maze test. In kind it is functional, organism-based. The gist of the method: (§1)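 Compound 10 mg/kg ip in 0.9% NaCl given 30 min before test. Scopolamine 0.5 mg/kg or MK801 0.1 mg/kg given sc 20 min before test to induce the deficit. Mouse placed in a three-arm Y maze for a 5 min session; arm-entry sequence recorded by an observer to score spontaneous alternation. n = 9 per group.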

For data set [8], the system named is Mus musculus. As to the kind of experiment: Reversal of scopolamine-induced working memory deficit in NMRI mouse assessed as increase in spontaneous alteration at 10 mg/kg, ip measured after 30 mins by Y-maze test. In kind it is functional, organism-based. The gist of the method: as §1
Data set [9] concerns the target T1, 5-hydroxytryptamine receptor 6. Put plainly: Antagonist activity at human 5HT6 receptor expressed in COS-7 cells assessed as inhibition of 5HT-induced cAMP accumulation preincubated for 7 mins followed by 5-HT addition and measured after 10 mins by HTRF assay relative to control. The data set is classed as functional, cell-based. Also noted: scale not given: the % may be the effect or the level left. The settings on record: COS7, filed as antagonist. The gist of the method:
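COS-7 cells grown in DMEM with 10% dialyzed FCS, transiently transfected by electroporation with HA-tagged 5-HT6R plasmid, seeded. 24 h later, ligands added at 37 °C for 7 min. Then 5-HT (5.10^-7 M final) plus RO-20-1724 (0.1 mM final) added for 10 min at 37 °C. Cells lysed in 0.1% Triton X-100 and cAMP read by HTRF. Log IC50 is mean ± SEM of three experiments.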
In general terms: Cyclic AMP is a second messenger, typically raised through Gs and lowered through Gi signalling.

Data set [10] deals with Cholinesterase (Equus caballus) (UniProt P81908). As to the kind of experiment: Mixed type inhibition of equine BuchE at 10 to 500 nM using varying levels of butyrylthiocholine iodide as substrate by Lineweaver-Burk plot analysis. The following applies: dose 10-500 nM. The gist of the method: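 Ellman method with equine BuChE. Butyrylthiocholine iodide varied from 0.1 to 1 mM, inhibitor at 10, 50, 100 and 500 nM. Double-reciprocal plots of 1/velocity versus 1/[substrate] used to assign the inhibition mode.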
Chain of Cholinesterase (Equus caballus) (P81908 whole entry): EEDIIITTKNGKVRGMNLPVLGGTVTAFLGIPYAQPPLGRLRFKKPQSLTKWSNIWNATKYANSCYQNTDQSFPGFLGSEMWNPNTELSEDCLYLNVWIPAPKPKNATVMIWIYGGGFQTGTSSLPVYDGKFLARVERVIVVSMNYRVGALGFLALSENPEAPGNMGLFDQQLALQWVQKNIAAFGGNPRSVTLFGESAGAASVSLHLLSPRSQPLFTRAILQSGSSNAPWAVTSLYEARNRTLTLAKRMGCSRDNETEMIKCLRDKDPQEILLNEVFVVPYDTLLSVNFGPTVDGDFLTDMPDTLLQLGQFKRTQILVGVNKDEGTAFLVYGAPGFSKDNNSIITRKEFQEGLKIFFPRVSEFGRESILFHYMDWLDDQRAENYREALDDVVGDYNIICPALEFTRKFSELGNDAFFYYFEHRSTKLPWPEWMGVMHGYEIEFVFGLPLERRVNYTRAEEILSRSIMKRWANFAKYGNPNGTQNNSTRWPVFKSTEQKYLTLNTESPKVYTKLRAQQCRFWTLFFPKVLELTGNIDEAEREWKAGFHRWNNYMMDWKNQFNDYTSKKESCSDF

For another data set, the species on record is Homo sapiens. Put plainly: Selectivity index, ratio of IC50 for human BuChE to IC50 for human erythrocyte AChE.
A short description of data set [11]: Stability of compound in PBS buffer at pH 7.4 assessed as equine BuChE mediated decarbamoylation of compound at 5 uM incubated for 24 hrs by HPLC-LC/MS analysis. The following applies: pH 7.4, 24 h. In kind it is physicochemical. The gist of the method: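 Compound (5 µM) incubated in PBS pH 7.4 at 25 °C with 250 U/mL BuChE, or without enzyme as control. After incubation, extracted with ethyl acetate, evaporated and taken up in acetonitrile. Analyzed by C18 reversed-phase HPLC (water/acetonitrile with 0.1% formic acid, detection 280 nm) and LC-MS.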

The nature of data set [12]: Effect on spontaneous locomotory activity in NMRI mouse at 1 to 10 mg/kg, ip measured for 30 mins. The data set is classed as ADME, organism-based. The settings on record: in vivo, 0.5 h, dose 1-10 mg/kg. The gist of the method: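 Mice dosed ip at 1, 3 or 10 mg/kg in 0.9% NaCl, 30 min before test; chlorpromazine 3 mg/kg as depressive reference. Locomotion counted as infrared beam breaks in individual cages of an actimeter over 30 min. n = 8 per group; analyzed by ANOVA.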

In data set [13] the target is T3, Acetylcholinesterase. As to the kind of experiment: Inhibition of human erythrocyte AChE using acetylthiocholine iodide as substrate peincubated for 5 mins followed by substrate addition by DTNB-reagent based Ellman's method.
Data set [14] in a line: Toxicity of compound in ip dosed NMRI mouse assessed as mortality after 24 hrs. The data set is classed as organism-based. The settings on record: in vivo. The gist of the method:
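Mice in groups of four given 1, 10 or 100 mg/kg ip in 0.9% NaCl. Behavioral and neurological signs scored by standardized observation at 30 min, 3 h and 24 h. Approximate LD50 from mortality at 24 h. Amphetamine 2 mg/kg and chlorpromazine 10 mg/kg served as references.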

Data set [15] deals with T1, 5-hydroxytryptamine receptor 6. As to the kind of experiment: Antagonist activity at human 5HT6 receptor expressed in COS-7 cells assessed as inhibition of 5HT-induced cAMP accumulation preincubated for 7 mins followed by 5-HT addition and measured after 10 mins by HTRF assay. The data set is classed as functional, cell-based, COS7. The gist of the method:
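COS-7 cells grown in DMEM with 10% dialyzed FCS, transiently transfected by electroporation with HA-tagged 5-HT6R plasmid, seeded. 24 h later, ligands added at 37 °C for 7 min. Cells lysed in 0.1% Triton X-100 and cAMP read by HTRF. Log IC50 is mean ± SEM of three experiments.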

T1 sequence (P50406 whole entry): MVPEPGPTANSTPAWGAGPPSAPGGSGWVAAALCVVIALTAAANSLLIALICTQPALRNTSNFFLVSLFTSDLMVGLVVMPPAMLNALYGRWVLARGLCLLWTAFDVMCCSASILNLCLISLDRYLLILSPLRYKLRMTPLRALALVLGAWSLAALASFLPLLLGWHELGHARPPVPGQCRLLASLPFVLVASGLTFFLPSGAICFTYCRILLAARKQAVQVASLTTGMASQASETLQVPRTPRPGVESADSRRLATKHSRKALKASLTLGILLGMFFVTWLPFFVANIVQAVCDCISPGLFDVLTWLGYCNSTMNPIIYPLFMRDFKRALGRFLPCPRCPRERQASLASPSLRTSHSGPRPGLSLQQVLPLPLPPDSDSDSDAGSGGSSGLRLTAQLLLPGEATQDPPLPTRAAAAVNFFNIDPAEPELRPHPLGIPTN

For orientation: inhibition means the drop in the measured response relative to a control, in per cent. For `Fc1ccc2c(CCNCc3cccc(OCc4ccccc4)c3)c[nH]c2c1`, the inhibition in data set [1] was 14%; in data set [2] (filed as antagonist) it was 103%; at Cholinesterase [3], 2%; against Acetylcholinesterase [4], 4%.
Usually Ki stands for the dissociation constant of the complex between target and ligand, obtained from inhibition or displacement. For `Oc1cccc(CNCCc2c[nH]c3cc(F)ccc23)c1` [listing 1 of 2 here], affinity in data set [5] was put at a Ki of 0.0114 µM.
As a reminder, the IC50 is the concentration that inhibits the measured activity by half. On Cholinesterase [6], `C[C@]12N[C@H](Cc3ccccc31)c1ccccc12` [DIZOCILPINE] returned a concentration for half-maximal inhibition (IC50) of 16 µM.
Take `Oc1cccc(CNCCc2c[nH]c3cc(F)ccc23)c1` [listing 2 of 2 here]: the inhibition in data set [1] is 33%; in [1] (filed as antagonist) it was 48%; in data set [2] (filed as antagonist), 104% and 85%; against Cholinesterase [3] it was 11% and 8%; against Acetylcholinesterase [4] it was 8% and 2%. Moreover, the outcome with Mus musculus [7] was Active. The result with Mus musculus [8] was inactive. Further, in data set [9], the Activity came out at 87.2%.
Take `CCN(C)C(=O)Oc1cccc(CNCCc2c[nH]c3cc(F)ccc23)c1` [listing 1 of 2 here]: the inhibition entry in data set [10] was “Active”. The inhibition is 24% and 32% in data set [1]; 37% in data set [2]; 53% in data set [2] (filed as antagonist); 93% and 97% at Cholinesterase [3]; 9% and 5% at Acetylcholinesterase [4]. In addition, the result in the data set with Mus musculus [7] was inactive. For the same compound, the outcome in the data set on Mus musculus [8] was Active. In addition, in the data set filed under Homo sapiens, the Ratio IC50 was 0.06 and 0.05.
With `Fc1ccc2c(CCNCc3cccc(OCC(F)(F)C(F)F)c3)c[nH]c2c1`, the inhibition in [1] (filed as antagonist) was determined as 88%; in [2] (filed as antagonist), 106%; at Acetylcholinesterase [4], 6%. In addition, in data set [9], the Activity is 101%.
As a reminder, the LD50 is the dose at which mortality reaches 50%. For `CCN(C)C(=O)Oc1cccc(CNCCc2c[nH]c3cc(F)ccc23)c1.O=C(O)/C=C/C(=O)O`, in data set [11], the Drug metabolism result was “Metabolite_Detected”. The half-maximal inhibitory concentration (IC50) against Cholinesterase [6] stood at 0.835 µM; on Acetylcholinesterase [13], 17.6 µM. The Activity entry in [12] was “Non-Toxic”. In [14], the median lethal dose (LD50) at 24 h is over 100 mg/kg.
In the case of `O=C(O)/C=C/C(=O)O.Oc1cccc(CNCCc2c[nH]c3cc(F)ccc23)c1`, the IC50 in [15] is 2 µM. The compound also gave an inhibition constant Ki in data set [5] of 0.0043 µM. Also, the Activity entry in data set [12] is “Non-Toxic”. Further, in data set [14], the LD50 at 24 h was over 100 mg/kg.
Take `CCN(C)C(=O)Oc1cccc(CNCCc2c[nH]c3cc(F)ccc23)c1` [listing 2 of 2 here]: the IC50 at Cholinesterase [6] is 0.927 µM; against Acetylcholinesterase [13] it was 16.5 µM.

Values taken from ChEMBL document CHEMBL4732122, “Pleiotropic prodrugs: Design of a dual butyrylcholinesterase inhibitor and 5-HT receptor antagonist with therapeutic interest in Alzheimer's disease” (Eur J Med Chem, 2021).
